XBP1 UPR activ = activators of adaptive arm of unfolded protein response (XBP1); CHO-XBP1 luciferase reporter, IRE1-XBP1 UPR activation, luminescence; percent of tunicamycin response, DMSO as zero; activation, % at 20 µM; 330,000 compounds, 0.33% hits; AID 463104;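 active = versus positive control, 20 µM dose yields 30% or more activation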
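Test system: CHO-XBP1 luciferase reporter cells | Buffer or medium: Serum-containing F12 medium, 10% FBS | Schedule: 6 h compound exposure at 37 °C, 5% CO2 | Detection: Steady-Glo luciferase glow luminescence, 10 min after reagent addition | Read-out basis: Activation, % of tunicamycin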
697 NFkB inh = inhibitors of the PMA/ionomycin-induced NF-kB reporter in 697 B cells | 697 B-cell NF-kB luciferase reporter, 16 h | 330,000 compounds, 0.33% hits | inhibition, % at 4 µM | AID 435022; in the data active = inhibition above about 35%
CHOP UPR activ = activators of apoptotic arm of unfolded protein response (CHOP); CHO-CHOP luciferase reporter, UPR activation, luminescence; percent of tunicamycin response over DMSO baseline; 330,000 compounds, 0.34% hits; AID 449763; activation, % at 10 µM;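 active = at 10 µM dose, activation of 40% or more, normalized to positive control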
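System: CHO CHOP reporter cells. Amount: 500 cells per well. Buffer or medium: F12 medium, 10% FBS. Compound dosing: one dose, 10 µM in 0.5% DMSO. Incubation: 6 h compound exposure at 37 °C after overnight seeding. Technique: Steady-Glo luciferase luminescence. Benchmarks: tunicamycin and DMSO controls.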
CHOP inh = inhibitors of CHOP induction in ER stress response; CHO-K1 CHOP-promoter luciferase, tunicamycin-induced, 15-18 h; inhibition, % at 10 µM; 220,000 compounds, 3.8% hits; AID 2732;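 active = compounds that reduced the stress-induced luciferase reporter signal by more than about 70% of percent inhibition, limit read from the data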
Jurkat NFkB inh = lowers PMA/ionomycin-induced NF-kB signal in Jurkat cells | PMA/ionomycin-induced NF-kB luciferase reporter, luminescence | inhibition, % at 4 µM | 330,000 compounds, 0.53% hits; in the data active = inhibition above about 50%
Each line names hits and unclear results; the compound was inactive in the other large screens. This is one part of a sample in which hits are shown more often than they occur.

Cc1ccc(Nc2cc(C)c3c(O)cccc3n2)cc1C	none
CCCCn1c(N)c(N(CC(C)C)C(=O)c2ccc(Cl)c(S(=O)(=O)N3CCCC3)c2)c(=O)[nH]c1=O	none (no result: CHOP inh)
COc1cc2c(cc1NC(=O)c1cccnc1)CCCC2	none
COc1ccc(-c2nnc(SCC(=O)Nc3ccccc3)n2C)cc1	none
O=C(CN1C(=O)CC(c2ccccc2)S(=O)(=O)c2ccccc21)N1CCCCC1 (centres undefined)	none
COc1cc(NC(=O)c2ccc3c(c2)OCO3)ccc1NC(=O)C(C)C	none (no result: CHOP inh)
O=c1cc(NCc2ccc3c(c2)OCO3)[nH]c(=O)n1-c1ccc(Cl)cc1	none
Cc1ccccc1NS(=O)(=O)c1ccc(NC(=O)CSCc2ccc(Br)cc2)cc1	CHOP inh 79.8
COC(=O)c1cc(F)c(-n2cncn2)c(F)c1	none
CC(=O)Nc1ccc(NC(=O)c2ccc(Cn3cc(Cl)cn3)cc2)cc1	CHOP inh 92.1
O=C(CNc1ccccc1)N/N=C/c1cn(-c2ccccc2)nc1-c1ccccc1	CHOP inh 95.9
O=C(c1ccccc1)N1CCN(CC2CC=CCC2)CC1 (centres undefined)	CHOP inh 79
O=C(Oc1cccc(Nc2ncnc3ccccc23)c1)c1ccccc1Cl	CHOP inh 87
Cc1ccc(C)c(N2CCN(C(=O)c3csc(C)c3C)CC2)c1	none
COc1ccccc1NC(=O)CC12CC3CC(CC(Br)(C3)C1)C2	none (no result: CHOP inh)
Cn1c(CSCc2ccc(Cl)cc2)nnc1SCC(=O)Nc1nc2ccccc2s1	CHOP inh 92
COc1ccc(S(=O)(=O)NCc2ccco2)cc1NC(=O)c1ccccc1	none (no result: CHOP inh)
CC(=O)NC12CC3CC(C1)CC(C(=O)OCC(=O)Nc1ncc(Cl)c(C)c1Cl)(C3)C2	none
CC(=O)NNC(=O)C(O)(c1ccccc1)c1ccccc1	none
CCn1cc(C(=O)O)c(=O)c2ccc(Cc3ccccc3)nc21	none (no result: XBP1 UPR activ, 697 NFkB inh, CHOP UPR activ, Jurkat NFkB inh)
CCOC(=O)c1ccccc1NC(=O)c1ccc(NS(C)(=O)=O)cc1	CHOP inh 80
Cc1ccc(Nc2cc(C)c3ccc(O)cc3n2)cc1C	CHOP inh 79
CCOC(=O)C1=C(CSc2nc3ccccc3s2)NC(=O)NC1c1ccc(OC)cc1 (centres undefined)	CHOP inh 84
COc1nnc(-c2ccc(N3CCCCC3)c(NC(=O)C3CCCCC3)c2)c2ccccc12	CHOP inh 80
CCOc1ccc(NC2OCC(O)C(O)C2O)c([N+](=O)[O-])c1 (centres undefined)	none
Cc1nc(SCC(=O)NCc2ccccc2)c2oc3ccccc3c2n1	CHOP inh 72
CCN1C(=O)C2(C(C(=O)c3cc4ccccc4o3)=C(O)C(=O)N2CCCN(C)C)c2ccccc21 (centres undefined)	none
O=C(Nc1ccc(F)cc1)c1nc[nH]c1C(=O)Nc1ccccc1[N+](=O)[O-]	CHOP inh 87 (no result: XBP1 UPR activ, 697 NFkB inh, CHOP UPR activ, Jurkat NFkB inh)
O=C(N/N=C/c1cc(Cl)cc([N+](=O)[O-])c1O)NC12CC3CC(CC(C3)C1)C2	CHOP inh 80.5
O=C(Nn1nnnc1Nc1ccccc1)C12CC3CC(CC(C3)C1)C2	CHOP inh 94
CC(C)S(=O)(=O)CC(=O)c1ccc(Cl)cc1	none
Cc1ccccc1N=CC1=C(O)c2ccccc2C1=O	CHOP inh 78
CCOC(=O)Cn1c(=NC(=O)c2ccc([N+](=O)[O-])s2)sc2ccccc21	CHOP inh 81
CC(CCc1ccccc1)NC(=O)c1ccc(NC(=O)c2ccccc2)cc1 (centres undefined)	CHOP inh 85
Cc1ccc(C)c(NS(=O)(=O)c2ccc(NC(=O)CSc3ccc(Cl)cc3)cc2)c1	CHOP inh 94.3
CCCc1nc(SCc2ccccn2)c2c(=O)n(C)c(=O)n(C)c2n1	CHOP inh 70.3
O=C(Nc1ccc2nccnc2c1)c1cnccn1	none
CC1=C(C(=O)OCc2ccccc2)C(c2cccnc2)c2c(n(C)c(=O)n(C)c2=O)N1 (centres undefined)	CHOP inh 85.3
Cc1c(CC(=O)NCCCC(=O)O)c(=O)oc2cc3oc4c(c3cc12)CCCC4	none (no result: CHOP inh)
COc1ccc(/C=C/C(=O)Nc2sc(Cc3ccccc3)c(C)c2C(N)=O)cc1	CHOP inh 75
O=C(Cn1ncc2c(=O)oc3ccccc3c21)Nc1nc2ccccc2s1	CHOP inh 88 (no result: XBP1 UPR activ, 697 NFkB inh, CHOP UPR activ, Jurkat NFkB inh)
NC(=O)c1sc2nc3c(c(-c4ccco4)c2c1N)CCC3	none
O=C(Cc1csc(Nc2nc(=S)[nH]c3ccccc23)n1)NCc1cccc(Cl)c1	CHOP inh 80
COc1ccc(C(=O)OCc2cc3cccc(C)c3[nH]c2=O)cc1	CHOP inh 81
Cc1csc(Nc2cccc3ccccc23)n1	none
COc1ccc(CCNC(=O)COC(=O)CNS(=O)(=O)c2ccc(SC)c([N+](=O)[O-])c2)cc1	none (no result: CHOP inh)
CC1(C)Oc2ccc3ccc(=O)oc3c2/C(=C/Nc2ccccn2)C1=O	CHOP inh 92
Cc1c(S(=O)(=O)N(C)C2CCCCC2)c(=O)n(C)c(=O)n1C	none (no result: CHOP inh)
O=C1/C(=C\c2cccnc2)CCc2ccccc21	none
COc1ccc(N2CCN(C(=O)[C@H](Cc3c[nH]c4ccccc34)NC(C)=O)CC2)cc1	none
Cc1c(NC(=S)NC(=O)c2sc3ccccc3c2Cl)cccc1C(=O)O	none
Cc1cc(C)cc(-n2nnnc2SCC(=O)Nc2nc(-c3ccc(F)cc3)cs2)c1	CHOP inh 89
O=C(CSc1nnnn1-c1ccccc1)Nc1nc(-c2ccccc2)ns1	CHOP inh 86
COc1ccccc1-c1nc(C(N)=O)c2[nH]c(=O)n(-c3cccc(C)c3)c2n1	none
O=C(O)CCCNC(=O)c1ccccn1	none
Cc1ccc(N(CC(=O)Nc2cc(Cl)ccc2Oc2ccccc2)S(C)(=O)=O)c(C)c1	none
COc1ccc(OCC(=O)c2c[nH]c3ccccc23)cc1	none
CC(C)n1c(SCC(=O)Nc2nncs2)nnc1-c1ccco1	none (no result: CHOP inh)
Cc1ccc(Cl)cc1NC(=O)C1CCCN1S(=O)(=O)c1ccc(-c2ccc(=O)[nH]n2)s1 (centres undefined)	none (no result: CHOP inh)
O=C(Cc1cccs1)Nc1nc2c(ccc3ccccc32)s1	CHOP inh 81
Cc1cc(C)c(S(=O)(=O)c2ccccc2C)c(OCC(C)(C)C)n1	CHOP inh 75
COc1ccc(NC(=S)Nc2cc(-c3ccccc3)[nH]n2)cc1Cl	CHOP inh 78
c1ccc(-n2nc3c(ccc4cnnc43)[nH]2)cc1	CHOP inh 86
Cc1ccc(S(=O)(=O)N2CCC(=O)N(CCOCc3cccc(C(F)(F)F)c3)CC2)cc1	CHOP inh 79
COC(=O)c1ccc2[nH]c3cccc(/C(=C/c4ccccc4)c4ccccc4)c3c2c1	XBP1 UPR activ 92.5 (no result: CHOP inh)

Screening data as filed in PubChem BioAssay.
